Experimental data taken from ChEMBL document CHEMBL3351375, “Propyphenazone-based analogues as prodrugs and selective cyclooxygenase-2 inhibitors” (ACS Med Chem Lett, 2014).
Active and inactive are the calls of the source. The rule behind the calls is not given here.

Columns and labels:
[1] = target: T1, Prostaglandin G/H synthase 1 (Ovis aries) (UniProt P05979); test: Inhibition of purified ovine COX1 at saturation drug level pre-treated for 1 hr before 10-acetyl-3,7-dihydroxyphenoxazin substrate addition in absence of porcine liver esterase by fluorescence assay
T1 sequence (whole entry): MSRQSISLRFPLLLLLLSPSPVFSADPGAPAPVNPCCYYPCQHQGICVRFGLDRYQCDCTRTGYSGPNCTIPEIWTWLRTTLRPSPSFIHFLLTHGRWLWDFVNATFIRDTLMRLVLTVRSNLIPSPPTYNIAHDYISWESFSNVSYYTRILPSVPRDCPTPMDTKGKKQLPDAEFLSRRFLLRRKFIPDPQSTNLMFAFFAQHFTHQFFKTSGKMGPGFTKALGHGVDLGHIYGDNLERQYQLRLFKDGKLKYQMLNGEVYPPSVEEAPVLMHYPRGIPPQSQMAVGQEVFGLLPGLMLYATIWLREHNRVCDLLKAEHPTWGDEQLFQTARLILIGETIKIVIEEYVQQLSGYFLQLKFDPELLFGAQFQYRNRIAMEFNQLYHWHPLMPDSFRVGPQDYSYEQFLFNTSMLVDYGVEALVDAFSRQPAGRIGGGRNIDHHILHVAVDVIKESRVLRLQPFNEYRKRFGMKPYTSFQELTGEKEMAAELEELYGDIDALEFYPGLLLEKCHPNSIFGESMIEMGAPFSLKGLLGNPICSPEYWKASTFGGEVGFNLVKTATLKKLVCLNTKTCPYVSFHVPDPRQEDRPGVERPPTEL
Procedure, shortened: (§1)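 COX1 (ovine) and COX2 (human recombinant) were inhibited, with compound tested both without and with porcine liver esterase added. IC50 (μM) and % inhibition at saturation were reported. COX1 was also tested at a single 160 μM concentration.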

Mus musculus [2] = test: Analgesic activity in mouse assessed as protection against acetic acid-induced abdominal constriction dosed 1 hr before acetic acid challenge measured for 20 mins post acetic acid challenge
Mus musculus [3] = test: Anti-inflammatory activity in Swiss mouse model of carrageenan-induced paw edema assessed as reduction in paw swelling at 50 mg/kg, sc dosed 30 mins before carrageenan challenge measured at 1 to 4 hrs post carrageenan challenge by mercury plethysmometry; type: functional, organism-based; parameters: dose 50 mg/kg
Procedure, shortened: (§2)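 In a mouse carrageenan paw edema model, compounds were given subcutaneously as pretreatment before the carrageenan injection. Swelling of the injected paw was measured with a mercury plethysmometer at 1, 2, 3 and 4 h. Activity was expressed as reduction in swelling relative to control.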

Liver carboxylesterase [4] = target: T2, Liver carboxylesterase (Sus scrofa, UniProt Q29550); test: Prodrug conversion assessed as half life for porcine liver esterase-mediated prodrug conversion measured every 4 minutes for 100 mins by UV-visible absorption spectroscopy; type: ADME; conditions: pig, isolated protein
T2 sequence (Q29550 whole entry): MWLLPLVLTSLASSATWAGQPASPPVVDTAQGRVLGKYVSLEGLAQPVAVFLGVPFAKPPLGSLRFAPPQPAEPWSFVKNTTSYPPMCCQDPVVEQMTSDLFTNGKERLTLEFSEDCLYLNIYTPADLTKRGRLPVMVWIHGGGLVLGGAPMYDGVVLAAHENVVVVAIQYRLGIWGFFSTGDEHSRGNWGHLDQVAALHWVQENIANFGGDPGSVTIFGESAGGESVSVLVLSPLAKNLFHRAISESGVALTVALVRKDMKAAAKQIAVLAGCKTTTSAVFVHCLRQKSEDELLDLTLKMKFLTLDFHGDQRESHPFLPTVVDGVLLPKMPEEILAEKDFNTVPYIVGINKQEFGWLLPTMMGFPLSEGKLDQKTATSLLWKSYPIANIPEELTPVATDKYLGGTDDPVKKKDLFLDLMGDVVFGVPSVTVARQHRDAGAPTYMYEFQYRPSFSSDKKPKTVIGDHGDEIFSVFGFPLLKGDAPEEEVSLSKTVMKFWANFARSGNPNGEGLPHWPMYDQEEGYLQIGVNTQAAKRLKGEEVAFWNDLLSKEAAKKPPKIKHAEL
Procedure, shortened: (§3)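 Compound was incubated with porcine liver esterase at pH 7.5. UV–vis absorption spectra were recorded every 4 min for 100 min after esterase addition. Pseudo-first-order rate constants (s−1) were derived, and half-lives were calculated from them.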

Mus musculus [5] = test: Anti-inflammatory activity in Swiss mouse model of carrageenan-induced paw edema assessed as reduction in paw swelling at 50 mg/kg, sc dosed 30 mins before carrageenan challenge measured at 2 to 4 hrs post carrageenan challenge by mercury plethysmometry; type: functional, organism-based; parameters: dose 50 mg/kg; procedure, shortened: as §2
[6] = target: T1, Prostaglandin G/H synthase 1 (Ovis aries); test: Inhibition of purified ovine COX1 at saturation drug level pre-treated for 1 hr before 10-acetyl-3,7-dihydroxyphenoxazin substrate addition in presence of porcine liver esterase by fluorescence assay; procedure, shortened: as §1
[7] = target: T3, Prostaglandin G/H synthase 1 (Ovis aries, UniProt P05979); test: Inhibition of purified ovine COX1 pre-treated for 1 hr before 10-acetyl-3,7-dihydroxyphenoxazin substrate addition in absence of porcine liver esterase by fluorescence assay
T3 sequence (P05979 whole entry): T1 sequence (whole entry)
Procedure, shortened: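 COX1 (ovine) and COX2 (human recombinant) were inhibited, with compound tested both without and with porcine liver esterase added. IC50 (μM) and % inhibition at saturation were reported.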

[8] = target: T4, Prostaglandin G/H synthase 2 (Homo sapiens, UniProt P35354); test: Inhibition of human recombinant COX2 pre-treated for 1 hr before 10-acetyl-3,7-dihydroxyphenoxazin substrate addition in presence of porcine liver esterase by fluorescence assay; procedure, shortened: as §1
T4 sequence (P35354 whole entry): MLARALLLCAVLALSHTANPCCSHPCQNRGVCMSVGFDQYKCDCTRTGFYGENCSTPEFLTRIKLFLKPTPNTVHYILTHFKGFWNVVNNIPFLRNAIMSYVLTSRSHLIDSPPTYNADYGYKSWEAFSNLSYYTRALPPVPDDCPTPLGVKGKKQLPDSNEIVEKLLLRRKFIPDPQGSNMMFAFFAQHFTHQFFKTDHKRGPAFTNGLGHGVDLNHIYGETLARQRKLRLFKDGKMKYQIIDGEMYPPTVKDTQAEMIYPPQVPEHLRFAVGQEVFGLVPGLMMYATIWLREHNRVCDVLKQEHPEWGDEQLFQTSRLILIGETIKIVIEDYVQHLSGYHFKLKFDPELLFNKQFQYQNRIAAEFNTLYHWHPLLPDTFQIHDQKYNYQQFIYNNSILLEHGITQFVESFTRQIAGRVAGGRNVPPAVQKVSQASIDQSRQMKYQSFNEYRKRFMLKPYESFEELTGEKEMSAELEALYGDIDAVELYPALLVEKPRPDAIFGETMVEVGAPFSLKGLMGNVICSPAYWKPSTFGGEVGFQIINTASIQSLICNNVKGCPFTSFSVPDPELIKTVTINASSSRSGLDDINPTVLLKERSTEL

Liver carboxylesterase [9] = target: T2, Liver carboxylesterase; test: Prodrug conversion assessed as pseudo-first-order rate constant for porcine liver esterase-mediated prodrug conversion measured every 4 minutes for 100 mins by UV-visible absorption spectroscopy; type: ADME; conditions: pig, isolated protein; procedure, shortened: as §3
[10] = target: T3, Prostaglandin G/H synthase 1; test: Inhibition of purified ovine COX1 pre-treated for 1 hr before 10-acetyl-3,7-dihydroxyphenoxazin substrate addition in presence of porcine liver esterase by fluorescence assay; procedure, shortened: as §1
Mus musculus [11] = test: Analgesic activity in mouse assessed as protection against acetic acid-induced abdominal constriction dosed with equimolar mixture of propyphenazone 1 hr before acetic acid challenge measured for 20 mins post acetic acid challenge
Mus musculus [12] = test: Anti-inflammatory activity in Swiss mouse model of carrageenan-induced paw edema assessed as reduction in paw swelling at 50 mg/kg, sc dosed 30 mins before carrageenan challenge measured at 120 mins post carrageenan challenge by mercury plethysmometry; type: functional, organism-based; parameters: dose 50 mg/kg; procedure, shortened: as §2

O=C(O)Cc1ccccc1Nc1c(Cl)cccc1Cl [DICLOFENAC]
inhibition ([1]; concentration not given here): 100% | Activity (Mus musculus [2]): 63% | Anti-inflammatory activity (Mus musculus [3]): Active

CC(C)c1c(COC(=O)Cc2ccccc2Nc2c(Cl)cccc2Cl)n(C)n(-c2ccccc2)c1=O
inhibition ([1]; concentration not given here): 29% | t1/2 (Liver carboxylesterase [4]): 11.5 min | inhibition (Mus musculus [5]): Active | Activity (Mus musculus [2]): 87% | inhibition ([6]; concentration not given here): 100% | IC50 ([7]; read-out: IC50): 7.1 µM | IC50 ([8]; read-out: IC50): 9.9 µM | K (Liver carboxylesterase [9]): 0.001 s⁻¹ | IC50 ([10]; read-out: IC50): 0.25 µM

Cc1c(N)c(=O)n(-c2ccccc2)n1C [AMPYRONE]
inhibition ([1]; concentration not given here): 100% | Activity (Mus musculus [11]): 35% | Activity (Mus musculus [2]): 45% | IC50 ([7]; read-out: IC50): 26 µM

Cc1c(C(C)C)c(=O)n(-c2ccccc2)n1C [PROPYPHENAZONE]
Activity (Mus musculus [2]): 45% | Anti-inflammatory activity (Mus musculus [3]): inactive

CC(C)c1c(CN(C)CCc2ccccn2)n(C)n(-c2ccccc2)c1=O
inhibition ([1]; concentration not given here): 43% | t1/2 (Liver carboxylesterase [4]): Stable | Activity (Mus musculus [2]): 45% | inhibition ([6]; concentration not given here): 43% | IC50 ([7]; read-out: IC50): 24 µM | IC50 [8]: Not Active | IC50 ([10]; read-out: IC50): 24 µM | Anti-inflammatory activity (Mus musculus [3]): inactive

CC(C(=O)O)c1cccc(C(=O)c2ccccc2)c1 (stereo unspecified) [KETOPROFEN]
inhibition ([1]; concentration not given here): 100% | Activity (Mus musculus [2]): 66% | IC50 ([7]; read-out: IC50): 0.8 µM | Anti-inflammatory activity (Mus musculus [3]): Active

Cc1c(NCc2c(C(C)C)c(=O)n(-c3ccccc3)n2C)c(=O)n(-c2ccccc2)n1C [BISFENAZONE]
inhibition [1]: inactive | t1/2 (Liver carboxylesterase [4]): Stable | Activity (Mus musculus [2]): 100% | inhibition [6]: inactive | IC50 [7]: Not Active | IC50 [10]: Not Active | inhibition (Mus musculus [12]): Active

CC(C)Cc1ccc(C(C)C(=O)O)cc1 (stereo unspecified)
Anti-inflammatory activity (Mus musculus [3]): Active

CC(C)c1c(COC(=O)C(C)c2cccc(C(=O)c3ccccc3)c2)n(C)n(-c2ccccc2)c1=O (stereo unspecified)
inhibition ([1]; concentration not given here): 43% | t1/2 (Liver carboxylesterase [4]): 38.5 min | inhibition (Mus musculus [5]): Active | Activity (Mus musculus [2]): 73% | inhibition ([6]; concentration not given here): 100% | IC50 ([7]; read-out: IC50): 0.2 µM | IC50 ([8]; read-out: IC50): 2.2 µM | K (Liver carboxylesterase [9]): 0.0003 s⁻¹ | IC50 ([10]; read-out: IC50): 0.48 µM

CC(C)Cc1ccc(C(C)C(=O)OCc2c(C(C)C)c(=O)n(-c3ccccc3)n2C)cc1 (stereo unspecified)
inhibition [1]: inactive | t1/2 (Liver carboxylesterase [4]): 28.8 min | inhibition (Mus musculus [5]): Active | Activity (Mus musculus [2]): 95% | inhibition ([6]; concentration not given here): 100% | IC50 [7]: Not Active | IC50 ([8]; read-out: IC50): 1.3 µM | K (Liver carboxylesterase [9]): 0.0004 s⁻¹ | IC50 ([10]; read-out: IC50): 4.7 µM
